Experimental data from ChEMBL document CHEMBL3997828, “Investigation of orexin-2 selective receptor antagonists: Structural modifications resulting in dual orexin receptor antagonists” (Bioorg Med Chem Lett, 2017).
Values after ≈ are worked out from the molar mass of the structure shown. Active and inactive are the calls of the source. No cut-off for these calls is given here.

Columns and labels:
[1] = system: Rattus norvegicus; assay: Sleep promoting activity in rat assessed as increase in REM sleep at 0.5 to 3 mg/kg, po administered in mid active phase for 3 consecutive days by electroencephalogram/electromyogram analysis; type: functional, organism-based
Method in brief: (§1)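 Rats carried implanted radio-telemetry devices for EEG/EMG polysomnography. Oral doses were 0.5 (n=16), 1 (n=14) or 3 mg/kg (n=12) versus vehicle (20% vitamin E TPGS). Dosing was at ZT18:00 (6 h after lights off) on 3 consecutive days in a balanced cross-over. Active wake, NREM and REM time was scored in 30-min bins, and all treatment days were averaged over 24 h.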

[2] = system: Rattus norvegicus; assay: Sleep promoting activity in rat assessed as increase in NREM sleep at 0.5 to 3 mg/kg, po administered in mid active phase for 3 consecutive days by electroencephalogram/electromyogram analysis; type: functional, organism-based; method in brief: as §1
[3] = species on record: Homo sapiens; assay: Selectivity ratio of Ki for human OX1R expressed in CHOK1 cell membranes to Ki for human OX2R expressed in CHOK1 cell membranes; type: cell-based
Method in brief: (§2)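 Radioligand competition binding used membranes from CHO-K1 cells overexpressing human OX1R or OX2R. […] The selectivity ratio is OX1R Ki divided by OX2R Ki.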

[4] = molecular target: T1, Orexin receptor type 2 (Homo sapiens, UniProt O43614); assay: Antagonist activity at human OX2R expressed in CHOK1 cells assessed as reduction in orexin A-induced calcium flux preincubated followed by orexin A addition by FLIPR assays; type: functional, cell-based
T1 sequence (O43614 whole entry): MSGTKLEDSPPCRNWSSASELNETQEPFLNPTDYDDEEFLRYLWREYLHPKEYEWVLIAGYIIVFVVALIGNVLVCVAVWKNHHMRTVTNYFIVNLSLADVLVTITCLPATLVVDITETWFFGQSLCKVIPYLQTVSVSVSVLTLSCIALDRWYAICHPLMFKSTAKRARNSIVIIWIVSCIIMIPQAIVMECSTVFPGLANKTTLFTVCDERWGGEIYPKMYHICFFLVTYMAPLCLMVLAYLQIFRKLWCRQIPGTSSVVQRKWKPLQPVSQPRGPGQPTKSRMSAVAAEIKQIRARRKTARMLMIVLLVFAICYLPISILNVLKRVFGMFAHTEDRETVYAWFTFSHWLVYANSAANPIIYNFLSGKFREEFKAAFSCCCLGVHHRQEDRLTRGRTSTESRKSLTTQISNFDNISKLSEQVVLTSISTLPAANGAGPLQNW

[5] = molecular target: T2, Orexin/Hypocretin receptor type 1 (Homo sapiens, UniProt O43613); assay: Antagonist activity at human OX1R expressed in CHOK1 cells assessed as reduction in orexin A-induced calcium flux preincubated followed by orexin A addition by FLIPR assays; type: functional, cell-based
T2 sequence (O43613 whole entry): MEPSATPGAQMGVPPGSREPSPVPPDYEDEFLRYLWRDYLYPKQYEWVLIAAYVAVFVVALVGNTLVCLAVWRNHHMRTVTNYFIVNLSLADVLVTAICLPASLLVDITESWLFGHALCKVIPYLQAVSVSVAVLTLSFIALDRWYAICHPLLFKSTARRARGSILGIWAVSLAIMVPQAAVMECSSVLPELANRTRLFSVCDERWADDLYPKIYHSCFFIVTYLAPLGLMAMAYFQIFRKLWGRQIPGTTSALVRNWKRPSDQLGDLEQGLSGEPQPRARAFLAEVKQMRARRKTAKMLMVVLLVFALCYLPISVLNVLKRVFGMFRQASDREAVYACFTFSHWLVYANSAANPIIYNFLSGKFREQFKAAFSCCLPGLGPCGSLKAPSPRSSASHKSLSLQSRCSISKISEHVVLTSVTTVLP

[6] = species on record: Homo sapiens; assay: Selectivity ratio of IC50 for human OX1R expressed in CHOK1 cells to IC50 for human OX2R expressed in CHOK1 cells by FLIPR assay; type: cell-based
[7] = Solubility of the compound in pH 1.8 SGF at 0.1 mg/ml after 15 mins by reverse-phase chromatography; type: physicochemical; settings: simulated gastric fluid (SGF)
Method in brief: (§3)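 Compound at […] was stirred at 80 rpm in SGF (0.01 N HCl, 0.9 wt.% NaCl, pH 1.8) or FASSIF (3 mM sodium taurocholate, 0.75 mM lecithin, 100 mM NaCl, NaOH/NaH₂PO₄, pH 6.5). It was then centrifuged at 14k rpm for 15 min.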

[8] = Solubility of the compound in pH 6.5 FASSIF at 0.1 mg/ml after 15 mins by reverse-phase chromatography; type: physicochemical; settings: fasted state simulated intestinal fluid (FaSSIF); method in brief: as §3
[9] = system: Rattus norvegicus; assay: Sleep promoting activity in po dosed rat assessed as attenuation of active wake administered in mid active phase for 3 consecutive days measured up to 2 hrs post dose by electroencephalogram/electromyogram analysis; type: functional, organism-based; method in brief: as §1
[10] = system: Mus musculus; assay: Sleep promoting activity in mouse assessed as increase in REM sleep at 30 mg/kg, po administered in late active phase for 5 consecutive days by electroencephalogram/electromyogram analysis
[11] = system: Mus musculus; assay: Sleep promoting activity in mouse assessed as increase in NREM sleep at 30 mg/kg, po administered in late active phase for 5 consecutive days by electroencephalogram/electromyogram analysis
[12] = system: OX2R knockout mouse (Mus musculus); assay: Sleep promoting activity in OX2R knockout mouse assessed as increase in NREM sleep at 30 mg/kg, po administered in late active phase for 5 consecutive days by electroencephalogram/electromyogram analysis
[13] = system: OX2R knockout mouse (Mus musculus); assay: Sleep promoting activity in OX2R knockout mouse assessed as attenuation of active wake at 30 mg/kg, po administered in late active phase for 5 consecutive days by electroencephalogram/electromyogram analysis
[14] = system: Mus musculus; assay: Sleep promoting activity in mouse assessed as attenuation of active wake at 30 mg/kg, po administered in late active phase for 5 consecutive days measured up to 1.5 hrs post dose by electroencephalogram/electromyogram analysis
[15] = molecular target: T3, Nuclear receptor subfamily 1 group I member 2 (Homo sapiens, UniProt O75469); assay: Inhibition of PXR (unknown origin); type: ADME
T3 sequence (O75469 whole entry): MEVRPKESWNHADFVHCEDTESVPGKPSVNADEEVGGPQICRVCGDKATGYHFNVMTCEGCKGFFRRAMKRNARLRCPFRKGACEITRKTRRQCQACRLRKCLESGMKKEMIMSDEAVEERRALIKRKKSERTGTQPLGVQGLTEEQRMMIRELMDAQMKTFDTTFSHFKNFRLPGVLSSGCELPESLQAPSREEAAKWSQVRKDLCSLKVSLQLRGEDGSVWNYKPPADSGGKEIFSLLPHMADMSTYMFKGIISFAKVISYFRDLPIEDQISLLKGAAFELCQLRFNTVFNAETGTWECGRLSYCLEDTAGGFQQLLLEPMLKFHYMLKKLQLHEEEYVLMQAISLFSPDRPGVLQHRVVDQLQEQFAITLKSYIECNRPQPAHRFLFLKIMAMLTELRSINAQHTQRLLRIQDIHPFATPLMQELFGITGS

[16] = Time-dependent inhibition of CYP450 (unknown origin); type: ADME; settings: human
[17] = molecular target: T1, Orexin receptor type 2; assay: Displacement of [3H](S)-N-(2-(1H-pyrrol-1-yl)phenyl)-1-(2-(1-methyl-1H-benzo[d]imidazol-2-ylthio)acetyl)pyrrolidine-2-carboxamide from human OX2R expressed in CHOK1 cell membranes; method in brief: as §2
[18] = molecular target: T2, Orexin/Hypocretin receptor type 1; assay: Displacement of [3H](S)-N-(biphenyl-2-yl)-1-(2-(1-methyl-1H-benzo[d]imidazol-2-ylthio)acetyl)pyrrolidine-2-carboxamide from human OX1R expressed in CHOK1 cell membranes
Method in brief: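 Radioligand competition binding used membranes from CHO-K1 cells overexpressing human OX1R or OX2R. The selectivity ratio is OX1R Ki divided by OX2R Ki.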

| Ki [17] [nM] | Ki [18] [nM] | SMILES | Ratio Ki [3] | IC50 [5] [nM] | Ratio IC50 [6] | further results |
| --- | --- | --- | --- | --- | --- | --- |
| – | – | C[C@@H]1CC[C@@H](Oc2cc(C#N)ccn2)CN1C(=O)c1ccccc1-n1nccn1 | 518 | 3200 to 3830 | 295 to 356 | Activity [1]: Active; Activity [2]: Active; IC50 [4]: 9 to 13 nM; solubility at 0.25 h [7]: 13.7 µg/mL (≈ 35.3 µM); solubility at 0.25 h [8]: 13.5 µg/mL (≈ 34.8 µM); Activity [9]: Dose-dependent effect; Activity [10]: Active; Activity [11]: Active; Activity [12]: inactive; Activity [13]: inactive; Activity [14]: Active |
| – | – | COc1ccc(C(=O)N2C[C@H](Oc3nccc(C#N)c3C)CC[C@H]2C)c(-n2nccn2)n1 | 1190 | 5930 | 282 | inhibition (INH) [15]: Active |
| – | – | Cc1c(C#N)ccnc1O[C@@H]1CC[C@@H](C)N(C(=O)c2ccccc2C(F)(F)F)C1 | 373 | 4960 | 236 | – |
| – | – | Cc1c(C#N)ccnc1O[C@@H]1CC[C@@H](C)N(C(=O)c2ccccc2-n2nccn2)C1 | 285 | 996 | 125 | – |
| – | – | Cc1c(C#N)ccnc1O[C@@H]1CC[C@@H](C)N(C(=O)c2cccnc2-c2ccccc2)C1 | 434 | 4670 | 180 | – |
| – | – | COc1ccc(C(=O)N2C[C@H](Oc3nccc(C#N)c3C)CC[C@H]2C)c(SC)n1 | 1260 | > 10000 | > 455 | TDI [16]: Active |
| – | – | COC(=O)c1ccnc(O[C@@H]2CC[C@@H](C)N(C(=O)c3ccccc3-n3nccn3)C2)c1 | 80 | – | 82 | – |
| – | – | Cc1c(C#N)ccnc1O[C@@H]1CC[C@@H](C)N(C(=O)c2ccc(Br)nc2-n2nccn2)C1 | 326 | > 10000 | > 345 | – |
| – | – | Cc1c(C#N)ccnc1O[C@@H]1CC[C@@H](C)N(C(=O)c2ccccc2-n2ncnn2)C1 | 358 | 4590 | 596 | – |
| – | – | CCOc1ccccc1C(=O)N1C[C@H](Oc2nccc(C#N)c2C)CC[C@H]1C | 849 | 2100 | 350 | inhibition (INH) [15]: Active |
| 2.5 | 66 | COC(=O)c1cccnc1O[C@@H]1CC[C@@H](C)N(C(=O)c2ccccc2-n2nccn2)C1 | 26 | 309 | 9 | IC50 [4]: 35 nM |
| – | – | Cc1c(C#N)ccnc1O[C@@H]1CC[C@@H](C)N(C(=O)c2ccccc2N2CCCC2)C1 | 232 | 3100 | 107 | TDI [16]: Active |
| 0.4 | 12 | COC(=O)c1cccnc1N[C@@H]1CC[C@@H](C)N(C(=O)c2ccccc2-n2nccn2)C1 | 30 | 69 | 2 | – |
| 0.7 | 10 | CC(=O)Nc1cc(C(=O)N2C[C@H](Oc3nccc(C#N)c3C)CC[C@H]2C)c(-c2ccccc2)cn1 | 14 | 71 | 2 | IC50 [4]: 38 nM |
| 1.7 | 324 | C[C@@H]1CC[C@@H](Sc2cc(C#N)ccn2)CN1C(=O)c1ccccc1-n1nccn1 | 191 | – | 109 | IC50 [4]: 13 nM |
| 0.5 | – | COC(=O)c1c(C#N)ccnc1O[C@@H]1CC[C@@H](C)N(C(=O)c2ccccc2-n2nccn2)C1 | 112 | – | 39 | – |
| 2.2 | 834 | C[C@@H]1CC[C@@H](Oc2nccc3c2C(=O)OC3(C)C)CN1C(=O)c1ccccc1-n1nccn1 | 379 | – | 414 | – |
| 0.8 | 6.3 | COC(=O)c1cccnc1S[C@@H]1CC[C@@H](C)N(C(=O)c2ccccc2-n2nccn2)C1 | 8 | – | 2 | – |
| – | 569 | C[C@@H]1CC[C@@H](Oc2cc(C#N)ccn2)CN1C(=O)c1ccccc1-c1ncccn1 | 438 | – | 175 | solubility at 0.25 h [7]: 680 µg/mL (≈ 1700 µM); solubility at 0.25 h [8]: 660 µg/mL (≈ 1650 µM) |
| 0.6 | 12 | CC(=O)Nc1ccc(-c2ccccc2)c(C(=O)N2C[C@H](Oc3nccc(C#N)c3C)CC[C@H]2C)n1 | 20 | 74 | 2 | IC50 [4]: 38 nM |
| – | – | COc1ccc(C(=O)N2C[C@H](Oc3nccc(C#N)c3C)CC[C@H]2C)c(-n2nccn2)c1 | – | – | – | inhibition (INH) [15]: Active |
| – | – | COc1ccc(C(=O)N2C[C@H](Oc3nccc(C#N)c3C)CC[C@H]2C)c(C2CC2)n1 | – | – | – | TDI [16]: Active |
| – | – | Cc1c(C#N)ccnc1O[C@@H]1CC[C@@H](C)N(C(=O)c2ccccc2C2CC2)C1 | 741 | 1740 | 193 | – |

| SMILES | Ki [17] [nM] | Ki [18] [nM] | Ratio Ki [3] | IC50 [5] [nM] | Ratio IC50 [6] | further results |
| --- | --- | --- | --- | --- | --- | --- |
| C[C@@H]1CC[C@@H](Nc2cc(C#N)ccn2)CN1C(=O)c1ccccc1-n1nccn1 | 0.9 | 287 | 319 | 1740 | 60 | – |
